Data: ChEMBL document CHEMBL4513216, “Probing the Open Global Health Chemical Diversity Library for Multistage-Active Starting Points for Next-Generation Antimalarials” (ACS Infect Dis, 2020)

Experiment: Toxicity liver stage against HepG2, at 10uM
Format: cell-based
Set-up: test concentration 10 uM, cell line HepG2-A16-CD81EGFP
Details: human, HepG2-A16-CD81EGFP cells; read-out: INHIBITION
In short: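 Uninfected HepG2-A16-CD81EGFP cells, 3 × 10^3 per well, 1536-well, plated on prespotted compound at 10 μM final, parasite-free screening media added to match infected plates; puromycin 10 μM positive, DMSO 0.5% negative; run in parallel with 48 h PbLuc assay at 37 °C, 5% CO2; viability by CellTiter-Glo luminescence, normalized to controls.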

Compound	cytotoxicity at 10 µM [%]
Cc1nn(CC(C)C)c(N(C)C)c1CNCc1ccnn1C	-22.3
COc1ccc(CNCc2c(C)nn(C)c2N2CCOCC2)cc1	-1.32
CC(NC(=O)Cn1cc(-c2ccccc2)cn1)C1CC1 (configuration not stated)	1.36
Cc1cc(NC(=O)N2CCN(c3nc(C)c(C)s3)CC2)no1	3.04
Cn1cc(CNC(=O)C2COCC(=O)N2Cc2ccccc2)cn1 (configuration not stated)	-4.88
O=S(=O)(Cc1ccccc1CN1CCOCC(O)C1)c1ccccc1 (configuration not stated)	-22.8
CCOc1cccc(CN2CCCC(Nc3ccc(F)cc3)C2)c1O (configuration not stated)	-8.93
Cc1nc2c(c(C)c1CC(=O)NCc1ccco1)c(=O)[nH]n2C	-42.5
O=C(c1cnc(-c2ccco2)s1)N1CCOc2ncccc21	7.48
Cc1cnn(CC2CCCN2Cc2cc(=O)n3ccccc3n2)c1 (configuration not stated)	-1.61
N#CCCN(CC1CCCO1)C(=O)c1ccsc1 (configuration not stated)	0.325
O=C(Nc1ccc2scnc2c1)N1CCN([C@H]2CCCC[C@@H]2O)CC1	-53.6
Cc1noc(C)c1C(=O)N1C[C@@H]2COC[C@]2(COc2ccccn2)C1	2.47
Cc1ncccc1OC1(C(=O)NCCC2CCCN2C)CCNCC1 (configuration not stated)	2.18
CCOCCCNC(=O)c1cn(CC)nc1C	5.37
N#CCSCCCN1CCN(C(=O)C2CCCC2)CC1	5.34
Cc1noc(COCC(=O)Nc2ncccc2Br)n1	2.13
CC(C)(C)n1ncc2c1CCCC2NCc1ccc2c(c1)CCO2 (configuration not stated)	2.55
Cc1cccc(CS(=O)(=O)NCC(O)Cc2ccccc2)c1 (configuration not stated)	-19.5
O=C(NCc1cc[nH]n1)N1CCN(c2ncccn2)CC1	-3.29
Cc1nc(CN2CCN(C(C)c3nc(C4CC4)no3)CC2)no1 (configuration not stated)	-6.34
Cn1cc(C(=O)Nc2cccc(CCN3CCCC3)c2)ccc1=O	7.76
COCCN1C2(CCN(C(=O)c3cccs3)C2)c2ccccc2S1(=O)=O (configuration not stated)	-131

Compound	cytotoxicity at 10 µM [%]
O=C(CC(SC1CCCCC1)C(=O)O)c1ccc(Br)cc1 (configuration not stated)	3.43
Cc1nc(CN2CCC3(CCCN(Cc4cnn(C)c4)C3)C2=O)cs1 (configuration not stated)	-5.74
Fc1ccc(Br)c(NCc2nnsc2Cl)c1	14.3
CCN(CCn1cccn1)Cc1nc(-c2cccs2)oc1C	-0.179
O=C(NCCOc1ccc(Cl)cn1)Nc1cccnc1	-2.3
O=c1c(C(F)(F)F)cccn1Cc1nnc(-c2cccnc2)o1	-2.93
CC(C)c1nc2c(n1C)CCN(CC(=O)Nc1ccncc1)C2	0.698
COc1ccc2c(c1)NC(C1CCN(C(=O)C3CC3)CC1)NS2(=O)=O (configuration not stated)	0.0454
Nc1cc2c(nn1)CCN(C(=O)CCCC1CCCCC1)C2	-0.0113
CCN1c2ccc(-c3cncn3CC(=O)NC(C)(C)C)cc2CC1C (configuration not stated)	-0.579
COc1ccccc1NC(=O)NCC(O)c1ccc(F)cc1F (configuration not stated)	4.1
CC(C)c1n[nH]c(C2CN(Cc3ccno3)CCO2)n1 (configuration not stated)	5.49
CC(C)OCCN1CCN(c2ccc(CN(C)C)cn2)CC1	-5.89
CCOCC(O)CN1CCN(C(=O)C2CC2)CC1 (configuration not stated)	-7.2
CCCc1n[nH]c(=O)n1Cc1ccc(OC)cc1	-130
O=C(c1ccncc1)N(CCO)Cc1cc(Br)ccc1F	10.2
COc1c(C2CCCN2C(=O)c2cnccn2)c(C)nn1C (configuration not stated)	0.501
Cc1nc2c(c(N(C)C)n1)CCN(C(=O)CN1CCC(O)CC1)C2	3.6
CC[C@H]1CN(S(C)(=O)=O)CC[C@H]1CC(=O)NCCSC	3.45
CC1(C(N)=O)CN(CC2CCOCC2)CCO1 (configuration not stated)	-0.74
C=C(C)CN(CC)C(=O)c1cc(Cl)ccc1NS(C)(=O)=O	7.17
O=C(Nc1ccc(Cn2cccn2)cc1)N1CCC(CO)CC1	47.8
O=S(=O)(Cc1ccc(Br)cc1)NCCO	6.73

Compound	cytotoxicity at 10 µM [%]
Cc1ccc(CN2C[C@H](C(=O)N3CCCCO3)[C@@H]3CCO[C@@H]3C2)o1	9.46
CN1CCCN(C(=O)c2cnsn2)c2cc(Cl)ccc21	-7.34
CCOc1ncccc1NC(=O)N1CCOCC1C (configuration not stated)	10.3
OC(COCc1ccco1)CN1CCc2c(ncn2C2CC2)C1 (configuration not stated)	-0.885
O=C(c1ccc2c(c1)OCO2)N1CCCC(Nc2ccc(F)cc2)C1 (configuration not stated)	-5.05
c1ccc2oc(CCCN3CCCC(Cn4cncn4)C3)nc2c1 (configuration not stated)	-27.8
Cc1nc(C2(NCc3cc(C#N)ccc3F)CCCCC2)no1	9.68
Cc1ccc(OCCSC2=NCCN2)cc1	-2.01
CSCCC(=O)N[C@H]1CC[C@H](Nc2nccc(-c3ccncc3)n2)C1	-0.664
c1cc(CN2C[C@@H]3OCCN(CCN4CCCC4)[C@@H]3C2)cs1	-1.46
Nc1nc2c(c(=O)[nH]1)CCN(C(=O)c1cccc3nccnc13)C2	-11.4
CC(NC(=O)Cc1ccon1)c1ccc(OCC2CC2)c(F)c1 (configuration not stated)	5.47
COc1cccc(CNC(=O)C(C)N2CC(n3nc(C)cc3C)C2)c1 (configuration not stated)	0.868
CCC[C@@H]1CN(Cc2c[nH]nc2-c2ccc(OC)cc2)C[C@H]1NC(C)=O	-0.566
Cc1noc(CCCc2nc(C3CCOC3)no2)n1 (configuration not stated)	3.5
Fc1ccc(-c2cnc(CN3CCOC(Cn4cccn4)C3)o2)cc1 (configuration not stated)	-12.1
CCN(CC)C(=O)c1nnc2ccc(N3CCOCC3)cc2n1	5.37
Cc1cccc(-c2noc(CNC(C)Cn3cc(C)cn3)n2)c1 (configuration not stated)	-2.87
COCCN1CCCN(C(=O)NC(C)Cn2ccnc2)CC1 (configuration not stated)	-9.29
O=C(NCc1ccco1)[C@@H]1CC[C@@H]2[C@@H](CCN2CC2CC2)O1	-4.48
CC(C)[C@@H]1CN(C(=O)C2(c3ccccc3)CCN(C)CC2)C[C@H]1N(C)C	-32
OC(CN(Cc1ccccc1)Cc1cccnc1)c1cccs1 (configuration not stated)	4.01
CC(C)Cc1noc(CN(C)c2ncccn2)n1	5.23

Compound	cytotoxicity at 10 µM [%]
N#Cc1ccc(OC[C@]23COC[C@H]2CN(Cc2nccs2)C3)nc1	2.37
Cn1cccc1-c1cc(C(=O)NCCCc2csc(N)n2)[nH]n1	-8.9
CSc1ccc(CCN2CCN([C@H]3CCCC[C@@H]3O)CC2)cc1	-3.38
Cc1n[nH]c2c1C(c1ccc3c(c1)OCO3)SCC(=O)N2 (configuration not stated)	3.46
CC(C)c1noc([C@@H]2Cc3[nH]cnc3CN2C(=O)Nc2ccccc2)n1	0.0515
Cc1ccccc1CNC(=O)CN1CCN(Cc2nccn2C)CC1	-5.75
CN(C)C(=O)N1CC2(CCNCC2)c2cc(F)ccc21	-79.9
c1cncc(OCc2noc3c2CN(Cc2ccoc2)CC3)c1	-8.33
CCc1ccc(CCNc2ncnc3c2CCN(C(=O)C2CC2)C3)cc1	36.9
CN1[C@@H]2CC[C@H]1CN(C(=O)c1nnc3n1CCCCC3)CC2	-5.43
CN(CC(O)C1CC1)C(=O)c1ccc(-c2nc(C3CC3)no2)cc1 (configuration not stated)	-3.45
Cc1noc(C)c1CN(C)C(=O)NC1CCN(C2CC2)CC1	-10.1
CC(C)[C@@H]1CN(C(=O)c2ccc3c(c2)CCCO3)C[C@H]1NS(C)(=O)=O	-6.53
Cc1cc(=O)[nH]c(NCCNC(=O)C(c2ccc(F)cc2)N(C)C)n1 (configuration not stated)	-29.5
CCC(CN1CCCC1)NC(=O)C1(c2ccc(F)cc2)CC1 (configuration not stated)	-1.76
COc1ccccc1OCCCN1CC=C(c2cnn(C)c2)CC1	8.32
CCc1ccc(C2COCCN2C(=O)NCc2cccc(C#N)c2)o1 (configuration not stated)	-0.838
Cn1cc(CCCN2CCN(C(=O)c3cccc(O)c3)CC2)cn1	-46.1
NC(=O)N1CC[C@@H]2O[C@@H](COCC(=O)N3CCCC3)CC[C@@H]21	-0.356
Cc1cc(C)n(C2CCN(C(=O)c3cn4ccsc4n3)C2)n1 (configuration not stated)	6.59
Cc1cc(NC2CCN(c3ccc(F)cc3)CC2)n2nc(C)cc2n1	-0.527
CCOc1cccc(CN2CCCn3nc(CNS(C)(=O)=O)cc3C2)c1	-4.01
CC(C)CCC(=O)N1CCN(C(=O)c2ccc(-n3cccn3)cc2)CC1	4.28

Compound	cytotoxicity at 10 µM [%]
Cc1cc(CC(C)Nc2ncc(C)c(N(C)C)n2)[nH]n1 (configuration not stated)	-7.85
CC(=O)N1CCC(C(=O)NCCc2c[nH]c3cc(C)ccc23)CC1	18.1
Cc1nc(N2CCCC2)nc2c1CCN(Cc1ccco1)CC2	-6.52
CCS(=O)(=O)N1CCCC(n2nnn(-c3ccccc3)c2=O)C1 (configuration not stated)	2.65
CN(C)C(=O)Cn1cc(C(=O)NCCc2cccc(Cl)c2Cl)nn1	-1.42
Cc1nn(C)c(Cl)c1C1CCCN1c1ncnc2[nH]ccc12 (configuration not stated)	10.9
COCCNC(=O)Nc1ccc(F)c(C(N)=O)c1	-6.46
CCN(CC)Cc1ccc(C(=O)N2CCCCC2Cn2cccn2)o1 (configuration not stated)	-7.89
Cc1cccc(-c2noc(CN3CCCC3Cn3cncn3)n2)c1 (configuration not stated)	0.983
O=C(c1ccnnc1)N1CC[C@]2(C[C@H](Oc3ncccc3F)CO2)C1	3.42
COc1ncccc1CN1Cc2nnn(C)c2C(COCC2CC2)C1 (configuration not stated)	12.4
O=C(c1ccoc1)N1CC[C@@H]2O[C@@H](COCCN3CCCC3)CC[C@@H]21	-89.7
CCS(=O)(=O)Nc1ccc2c(c1)C1(CCOCC1)CN2C	-107
O=S(=O)(NC1CCOC1)c1ccc(C(F)(F)F)nc1 (configuration not stated)	8.16
Cc1cccc(-c2noc(CN3CCCC(Cn4cncn4)C3)n2)c1 (configuration not stated)	-3.51
CCC(=O)Nc1nnc(CCOc2ccc(OC)cc2)s1	6.31
CCc1nccn1CC1CCCN1S(=O)(=O)Cc1ccccc1 (configuration not stated)	-13.4
CC(CN1CCOCC1)NC(=O)N1CCN(S(C)(=O)=O)CC1 (configuration not stated)	0.243
CSc1ccc(C(CN)N2CCc3sccc3C2)cc1 (configuration not stated)	-5.93
O=S(=O)(c1ccccc1)N1CCN(Cc2ccc(F)cc2Br)CC1	-2.57
